Published values collected from several papers.
Each line is one published result; the experiments were not run side by side.
Target: Tyrosine-protein kinase receptor UFO (AXL, Homo sapiens, UniProt P30530)
Tested at: 1 µM
Sequence (P30530 26-894, as in one of the studies): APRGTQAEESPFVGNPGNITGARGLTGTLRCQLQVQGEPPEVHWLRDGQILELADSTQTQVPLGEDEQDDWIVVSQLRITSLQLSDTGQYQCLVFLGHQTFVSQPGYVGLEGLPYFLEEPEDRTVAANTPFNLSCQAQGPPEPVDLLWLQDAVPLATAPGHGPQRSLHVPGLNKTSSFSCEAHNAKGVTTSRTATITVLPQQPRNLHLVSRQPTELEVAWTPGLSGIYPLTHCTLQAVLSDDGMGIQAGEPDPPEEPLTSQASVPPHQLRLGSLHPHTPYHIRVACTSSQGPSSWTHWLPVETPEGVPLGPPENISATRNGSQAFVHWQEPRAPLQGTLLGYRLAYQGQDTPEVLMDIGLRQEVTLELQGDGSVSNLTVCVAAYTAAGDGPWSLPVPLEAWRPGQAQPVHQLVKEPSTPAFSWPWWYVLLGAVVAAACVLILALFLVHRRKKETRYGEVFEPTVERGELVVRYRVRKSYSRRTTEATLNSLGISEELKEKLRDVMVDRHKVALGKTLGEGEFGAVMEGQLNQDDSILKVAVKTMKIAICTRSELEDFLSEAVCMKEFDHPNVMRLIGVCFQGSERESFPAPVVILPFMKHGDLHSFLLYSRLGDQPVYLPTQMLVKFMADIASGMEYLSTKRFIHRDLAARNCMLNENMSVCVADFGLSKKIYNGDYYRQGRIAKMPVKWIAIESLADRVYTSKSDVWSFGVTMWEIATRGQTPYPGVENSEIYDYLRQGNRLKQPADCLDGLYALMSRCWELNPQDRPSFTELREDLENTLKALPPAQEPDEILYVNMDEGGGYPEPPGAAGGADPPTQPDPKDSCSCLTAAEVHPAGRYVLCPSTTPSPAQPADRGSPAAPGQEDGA

With `CN1CCN(C(=O)c2ccc(NC(=O)Nc3ccc(N(C)c4ccnc(Nc5ccc(CS(C)(=O)=O)cc5)n4)cc3)cc2)CC1` the remaining binding was 9.7% (binding, competition with immobilised ligand).
`C=CC(=O)N1CCC[C@@H](n2nc(-c3ccc(Oc4ccccc4)cc3)c3c(N)ncnc32)C1` has an inhibition of 34% (enzyme activity, inhibitor).
`Cc1cc(S(=O)(=O)N[C@H]2CC[C@H](CN3CCN(c4ccc(C5CCC(=O)NC5=O)cc4F)CC3)CC2)ccc1Nc1ncc(C(F)(F)F)c(N2CCC[C@](C)(O)C2)n1` (some centres unmarked) has a remaining binding of 56% (binding, competition with immobilised ligand).
With `C[C@H]1CC[C@H](n2c3cnccc3c3cnc(Nc4ccc5c(n4)CCN(C(=O)CO)C5)nc32)CC1` the remaining binding was 81% (binding, competition with immobilised ligand).
`C#Cc1cnc(Nc2ccnc(CO)c2)nc1Nc1ccccc1S(C)(=O)=NC#N` (centres unmarked) gave a remaining activity of 26.1% (enzyme activity, inhibitor).
`C=CC(=O)N1CCC([C@@H]2CCNc3c(C(N)=O)c(-c4ccc(Oc5ccccc5)cc4)nn32)CC1` gave an inhibition of 0% (enzyme activity, inhibitor).
With `C[C@]1(O)CCCN(c2nc(Nc3ccc(S(=O)(=O)N[C@H]4CC[C@H](CN5CCN(c6ccc(C7CCC(=O)NC7=O)cc6F)CC5)CC4)cc3Cl)ncc2C(F)(F)F)C1` (some centres unmarked) the remaining binding was 98% (binding, competition with immobilised ligand).
With `C#Cc1cnc(Nc2ccc(CO)nc2)nc1Nc1ccccc1S(C)(=O)=NC#N` (centres unmarked) the remaining activity was 27.6% (enzyme activity, inhibitor).
